{"source": "paper PMC7396962", "about": "(Xenobiotica; the fate of foreign compounds in biological …, 2020)", "key": {"[1]": {"target": "T1, UGT1A9 (Homo sapiens, UniProt O60656)", "T1 sequence (O60656 26-530)": "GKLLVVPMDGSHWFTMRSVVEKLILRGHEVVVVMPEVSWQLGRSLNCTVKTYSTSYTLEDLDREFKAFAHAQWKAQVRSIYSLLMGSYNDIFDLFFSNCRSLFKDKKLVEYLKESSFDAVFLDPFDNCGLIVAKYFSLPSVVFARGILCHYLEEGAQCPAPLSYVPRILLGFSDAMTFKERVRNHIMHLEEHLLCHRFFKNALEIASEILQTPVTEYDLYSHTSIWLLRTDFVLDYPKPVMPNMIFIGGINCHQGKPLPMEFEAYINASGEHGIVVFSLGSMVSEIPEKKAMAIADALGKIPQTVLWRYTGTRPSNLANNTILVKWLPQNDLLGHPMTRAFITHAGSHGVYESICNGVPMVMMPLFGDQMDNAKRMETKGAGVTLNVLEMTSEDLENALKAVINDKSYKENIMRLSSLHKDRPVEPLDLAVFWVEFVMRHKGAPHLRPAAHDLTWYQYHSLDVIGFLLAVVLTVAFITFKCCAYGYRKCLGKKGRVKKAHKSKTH", "test": "Glucuronidation of CA by recombinant UGT1A9", "assay_type": "in vitro ADME", "details": "formation of the glucuronide from CA"}, "[2]": {"details": "rat, in vivo; cited from earlier work"}, "[3]": {"target": "T1, UGT1A9", "assay_type": "in vitro ADME", "details": "panel of HLMs (n = 9), substrate 10 μM, p = 0.015", "how_it_was_run": "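Test compound (10 μM) glucuronidated in each of nine individual human liver microsomes (1 mg/mL) with UDPGA and alamethicin, pH 7.4, 37 °C for 60 min. Rates regressed linearly against each donor's propofol O-glucuronidation activity; correlation coefficient r reported, p < 0.05 significant.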"}, "[4]": {"target": "T2, CYP2C8 (Homo sapiens, UniProt P10632)", "T2 sequence (P10632 1-490)": "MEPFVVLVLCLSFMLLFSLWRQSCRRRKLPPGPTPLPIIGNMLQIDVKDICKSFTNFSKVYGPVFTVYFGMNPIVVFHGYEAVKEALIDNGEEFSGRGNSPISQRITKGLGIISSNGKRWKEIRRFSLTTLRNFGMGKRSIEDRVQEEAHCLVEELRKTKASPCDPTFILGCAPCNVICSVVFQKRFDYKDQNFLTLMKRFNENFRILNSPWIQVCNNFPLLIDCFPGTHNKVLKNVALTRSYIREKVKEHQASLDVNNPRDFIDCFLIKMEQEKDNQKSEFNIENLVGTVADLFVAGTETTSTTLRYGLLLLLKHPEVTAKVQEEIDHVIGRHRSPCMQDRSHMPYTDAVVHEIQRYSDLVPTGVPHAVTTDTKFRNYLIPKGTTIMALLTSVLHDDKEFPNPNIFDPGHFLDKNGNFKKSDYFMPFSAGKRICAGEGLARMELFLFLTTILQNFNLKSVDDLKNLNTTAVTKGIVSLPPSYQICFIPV", "assay_type": "in vitro ADME", "details": "panel of HLMs (n = 9), substrate 10 μM, p = 0.001", "how_it_was_run": "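Nine individual human liver microsomes (1 mg/mL) each incubated with test compound at 10 μM plus 1 mM NADPH, pH 7.4, 37 °C, 60 min. Oxidation rates correlated by linear regression (r) with each donor's paclitaxel 6-hydroxylation activity. p < 0.05 taken as significant.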"}, "[5]": {"target": "T3, UGT1A8 (Homo sapiens, UniProt Q9HAW9)", "T3 sequence (Q9HAW9 26-530)": "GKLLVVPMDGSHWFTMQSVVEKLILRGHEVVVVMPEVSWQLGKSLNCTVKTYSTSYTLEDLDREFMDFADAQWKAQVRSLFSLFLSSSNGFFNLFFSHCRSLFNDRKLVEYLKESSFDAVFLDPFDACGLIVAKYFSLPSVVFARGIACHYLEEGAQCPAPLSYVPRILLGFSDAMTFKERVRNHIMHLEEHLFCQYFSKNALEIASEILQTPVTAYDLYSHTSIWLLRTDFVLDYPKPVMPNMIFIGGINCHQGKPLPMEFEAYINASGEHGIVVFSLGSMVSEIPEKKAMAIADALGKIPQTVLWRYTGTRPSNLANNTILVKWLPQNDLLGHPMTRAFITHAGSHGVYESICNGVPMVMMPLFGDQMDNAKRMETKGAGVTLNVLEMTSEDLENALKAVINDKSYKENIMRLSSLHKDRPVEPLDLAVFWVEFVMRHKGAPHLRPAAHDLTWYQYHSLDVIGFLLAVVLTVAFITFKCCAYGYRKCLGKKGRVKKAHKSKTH", "test": "Glucuronidation of CA by recombinant UGT1A8", "assay_type": "in vitro ADME", "details": "formation of the glucuronide from CA"}, "[6]": {"target": "T4, UGT1A1 (Homo sapiens, UniProt P22309)", "T4 sequence (P22309 26-533)": "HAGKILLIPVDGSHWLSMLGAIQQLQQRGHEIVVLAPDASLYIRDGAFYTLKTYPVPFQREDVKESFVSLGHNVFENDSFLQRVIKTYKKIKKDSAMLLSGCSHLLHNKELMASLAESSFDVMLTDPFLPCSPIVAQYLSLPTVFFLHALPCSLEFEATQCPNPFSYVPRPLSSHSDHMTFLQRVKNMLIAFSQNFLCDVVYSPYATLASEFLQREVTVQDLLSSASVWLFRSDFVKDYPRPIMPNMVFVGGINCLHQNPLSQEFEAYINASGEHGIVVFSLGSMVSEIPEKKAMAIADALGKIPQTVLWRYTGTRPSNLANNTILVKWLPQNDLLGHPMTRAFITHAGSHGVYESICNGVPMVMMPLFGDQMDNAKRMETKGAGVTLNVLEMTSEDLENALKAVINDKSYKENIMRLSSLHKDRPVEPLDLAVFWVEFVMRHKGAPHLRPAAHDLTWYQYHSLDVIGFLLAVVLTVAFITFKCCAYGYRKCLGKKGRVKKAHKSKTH", "assay_type": "in vitro ADME", "details": "panel of HLMs (n = 9), substrate 10 μM, p = 0.049"}, "[7]": {"tested_on": "severe acute respiratory syndrome coronavirus papain-like protease", "details": "read-out: inhibitory effects on severe acute respiratory syndrome coronavirus papain-like protease; cited from earlier work"}, "[8]": {"details": "rat, in vivo, cited from earlier work"}, "[9]": {"tested_on": "PPAR-γ", "details": "ref Ma et al., 2016; cited from earlier work"}, "[10]": {"tested_on": "human UGT1A1", "details": "cited from earlier work"}}, "data": [{"smiles": "CC(C)=CCC/C(C)=C/Cc1cc(-c2coc3cc(O)ccc3c2=O)ccc1O", "note": "[CA, Corylifol A]", "values": [{"measurement": "CLint", "setting": "[1]", "result": 191.94, "unit": "µL/min/mg"}, {"measurement": "distribution concentrations of CA at different nuclei", "setting": "[2]", "result": "260.63 to 493.29", "unit": "ng·h/g"}, {"measurement": "correlation (r) between CA-7-O-glucuronidation and propofol-O-glucuronidation", "setting": "[3]", "result": 0.771}, {"measurement": "correlation (r) between CA-mono-oxidation and paclitaxel-6-hydroxylation", "setting": "[4]", "result": 0.921}, {"measurement": "CLint", "setting": "[5]", "result": 135.59, "unit": "µL/min/mg"}, {"measurement": "correlation (r) between CA-7-O-glucuronidation and β-estradiol-3-O-glucuronidation", "setting": "[6]", "result": 0.668}, {"measurement": "IC50", "setting": "[7]", "result": "32300 ± 3200", "unit": "nM"}, {"measurement": "maximal plasma concentration (Cmax) of CA", "setting": "[8]; 2 g/kg", "result": 8.87, "unit": "ng/mL"}, {"measurement": "Cmax of CA", "setting": "[8]; po, 1.2 g/kg", "result": 1.70, "unit": "ng/mL"}, {"measurement": "in vitro PPAR-γ activation", "setting": "[9]", "result": "PPAR-γ activation"}, {"measurement": "IC50", "setting": "[10]", "result": 650, "unit": "nM"}, {"measurement": "Ki", "setting": "[10]", "result": 790, "unit": "nM"}]}]}
